Screening data as filed in PubChem.
HTRA1 inhibitor = HTRA1 serine protease inhibitors, primary screen, biochemical, fluorescence polarization, HTS | 340,000 tested, 0.5% active | recombinant HTRA1, FP-rhodamine activity-based probe | inhibition, % at 5.96 µM | Q92743 | AID 504803, 2011; in the data active means inhibition above about 36%;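 further: 0% = enzyme with DMSO and 100% = wells lacking enzyme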
Target sequence (Q92743 whole entry, looked up): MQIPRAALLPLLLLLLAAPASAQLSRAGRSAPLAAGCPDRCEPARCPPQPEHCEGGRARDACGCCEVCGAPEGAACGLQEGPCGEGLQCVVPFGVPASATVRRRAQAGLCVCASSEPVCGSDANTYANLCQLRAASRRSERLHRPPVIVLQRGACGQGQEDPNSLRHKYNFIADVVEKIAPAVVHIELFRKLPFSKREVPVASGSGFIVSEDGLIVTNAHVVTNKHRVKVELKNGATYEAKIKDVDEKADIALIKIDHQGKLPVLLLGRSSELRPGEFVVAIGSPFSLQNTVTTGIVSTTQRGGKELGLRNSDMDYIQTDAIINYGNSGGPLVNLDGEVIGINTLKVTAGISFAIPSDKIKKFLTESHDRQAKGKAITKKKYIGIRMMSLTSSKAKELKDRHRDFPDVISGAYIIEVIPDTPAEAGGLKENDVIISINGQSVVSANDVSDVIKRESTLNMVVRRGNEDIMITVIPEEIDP
PAFAH1B3 FP inh = PAFAH1B3 enzyme inhibitors, primary screen, biochemical, fluorescence polarization, human. 340,000 tested, 0.28% active. inhibition, % at 3.39 µM. AID 492972, 2010. Platelet-activating factor acetylhydrolase IB subunit alpha1 (Homo sapiens), Q15102. recombinant PAFAH1B3, FP-rhodamine probe;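 active means inhibition above the screen-wide average of all tested compounds plus 3 SD, cut at about 25% in these data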;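 further: 0% = enzyme with DMSO only and 100% = wells lacking PAFAH1B3 protein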
PAFAH1B2 FP inh = PAFAH1B2 enzyme inhibitors, primary screen, biochemical, fluorescence polarization, human. recombinant PAFAH1B2, FP-rhodamine activity probe. inhibition, % at 3.39 µM. 340,000 tested, 1.2% active. AID 492953, 2010;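 active means inhibition above the mean of all tested compounds plus 3 SD, cut at about 24% in these data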;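 further: 0% = enzyme with DMSO and 100% = wells lacking PAFAH1B2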
mABHD4 FP = ABHD4 inhibitors, primary screen, biochemical, fluorescence polarization, mouse. (Lyso)-N-acylphosphatidylethanolamine lipase (Mus musculus), Q8VD66. purified mABHD4, FP-Rh probe fluorescence polarization. inhibition, % at 8.92 µM. 370,000 tested, 0.54% active. AID 720543, 2013;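 active means inhibition exceeding the mean over every tested compound plus 3 SD, cut at about 30% in these data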;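 further: 0% = plate median of compound wells and 100% = S159A mutant with DMSO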
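Assay system: Wild-type mouse ABHD4 protein | Medium: HEPES pH 7.0 buffer, 150 mM NaCl, 0.01% Pluronic F-127 | Incubation: Enzyme–compound pre-incubation 45 min, then probe 60 min, both 25 °C | Technique: Fluorescence polarization with parallel and perpendicular emission, 525/598 nm | Evaluation: % inhibition of FP-Rh probe binding versus controls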
PAFAH2 FP inh = PAFAH2 enzyme inhibitors, primary screen, biochemical, fluorescence polarization, human; Platelet-activating factor acetylhydrolase 2, cytoplasmic (Homo sapiens), Q99487; recombinant PAFAH2, FP-rhodamine activity probe; inhibition, % at 3.39 µM; 340,000 tested, 0.99% active;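 active means inhibition above the mean over all tested compounds plus 3 SD, cut at about 30% in these data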;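 further: inhibitors block probe labeling of enzyme so polarization drops; 0% = enzyme with DMSO and 100% = wells lacking PAFAH2 protein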
pPAFAH inh = pPAFAH enzyme inhibitors, primary screen, biochemical, fluorescence polarization, human; Platelet-activating factor acetylhydrolase (Homo sapiens), Q13093; recombinant pPAFAH, FP-rhodamine probe fluorescence polarization; inhibition, % at 3.39 µM; 330,000 tested, 1.5% active;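 active means inhibition above the mean inhibition across the screen plus 3 SD, cut at about 25% in these data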;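 further: inhibitors block binding of the rhodamine activity-based probe so polarization drops; 0% = enzyme with DMSO and 100% = wells lacking pPAFAH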
pPAFAH FP conf = pPAFAH (PLA2G7) enzyme inhibitors, confirmation, biochemical, fluorescence polarization, human. recombinant pPAFAH, FP-Rh probe fluorescence polarization. AID 463230, 2010. inhibition, % at 3.39 µM. 2,300 tested, 72% active. shares compounds with pPAFAH inh;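 active means mean inhibition of the triplicate above the hit cutoff set for the earlier primary screen, cut at about 25% in these data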;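 further: 0% = enzyme with DMSO and 100% = wells lacking pPAFAH enzyme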
PAFAH2 FP conf = PAFAH2 enzyme inhibitors, confirmation, biochemical, fluorescence polarization, human; shares compounds with PAFAH2 FP inh; recombinant PAFAH2, FP-rhodamine activity probe; inhibition, % at 3.39 µM; 2,300 tested, 65% active; AID 493030, 2011;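 active means mean inhibition over three repeats above a set limit taken from the earlier primary screen, cut at about 30% in these data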;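 further: inhibitor blocks binding of rhodamine activity probe so polarization falls; 0% = enzyme with DMSO and 100% = wells lacking PAFAH2 protein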
HTRA1 conf = HTRA1 protease inhibitors, retest, confirmation, biochemical, fluorescence polarization; shares compounds with HTRA1 inhibitor; recombinant HTRA1, FP-rhodamine activity-based probe; inhibition, % at 5.96 µM; 1,600 tested, 66% active; AID 540248, 2011;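 active means mean inhibition over three repeats above a set limit taken from the earlier primary screen, cut at about 37% in these data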;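 further: 0% = HTRA1 with DMSO and 100% = wells lacking HTRA1; inhibitors block probe binding so polarization drops and inhibition rises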
* hit, by the source's call; nt = not tested or not shown. Only some compounds are listed: those with a hit (about 2.8% of all), similar ones and a draw of the others.

SMILES | HTRA1 inhibitor | PAFAH1B3 FP inh | PAFAH1B2 FP inh | mABHD4 FP | PAFAH2 FP inh | pPAFAH inh | pPAFAH FP conf | HTRA1 conf | others
CCCCC(=O)NC(c1cccs1)c1cc(Cl)c2cccnc2c1O (stereo unspecified) | 54.8* | 12.6 | 6.0 | 8.6 | 16.9 | 45.2* | 32.1* | 54.9*
O=S1(=O)N=C(N/N=C/c2ccccn2)c2ccccc21 | 1.9 | 16.5 | 1.3 | -12.4 | 1.8 | 75.8* | 1.9 | nt
O=C(/C=C/c1ccco1)NCCc1ccc(F)cc1 | -1.3 | 2.2 | 2.1 | 1.4 | 6.7 | 2.6 | nt | nt
Cc1n[nH]c(C)c1S(=O)(=O)NC(C)Cc1ccccn1 (stereo unspecified) | nt | nt | nt | -1.3 | nt | nt | nt | nt
CCc1ccc(CNc2ccc3c(c2)ncn3CC)cc1 | 5.4 | 1.2 | 3.0 | 9.5 | 5.8 | 5.6 | nt | nt
COCCn1c(-c2ccc(SC)cc2)nc2c1c(=O)[nH]c(=O)n2CC(C)C | -3.8 | 6.5 | -3.6 | -12.4 | -6.0 | 1.3 | nt | nt
CCn1c(CSc2nc3ccccc3s2)nnc1SCC(=O)c1ccc(O)c(O)c1 | 54.6* | 11.5 | 7.1 | 20.2 | 49.7* | 40.5* | 93.8* | 86.5* | PAFAH2 FP conf=23.1
CCOC(=O)N1CCN(C(=O)C[C@@H]2C(=O)N(CCc3ccc(Cl)cc3)/C3=C/CCCCC[C@@]32C(=O)OCC)CC1 | nt | nt | nt | 6.2 | nt | nt | nt | nt
CCCCOc1[nH]c2nc(-c3ccco3)n(Cc3ccco3)c(=N)c2c1C#N | 42.4* | -2.7 | 11.9 | 45.0* | 29.1 | 57.4* | 14.9 | -5.5
CCCCCCCCCCCCCCCC[n+]1ccc(/C=N/O)cc1 | 61.1* | 61.0* | 32.7* | 50.7* | 27.1 | 50.3* | 39.7* | 80.6*
C=CCCC(=O)N1CCC(C(=O)NC2CCCc3ccccc32)CC1 (stereo unspecified) | nt | nt | nt | 1.4 | nt | nt | nt | nt
COc1ccc(OC)c(-c2c3cc(O)c(=O)cc-3oc3cc(O)c(O)cc23)c1 | 85.5* | 58.2* | 74.0* | nt | 73.2* | 92.8* | 85.5* | 89.9*
CC(C)Oc1cccc(C(=O)C2CCCN(Cc3cnn(C(C)C)c3)C2)c1 (stereo unspecified) | -8.0 | -2.3 | 2.4 | 1.4 | 3.5 | 1.6 | nt | nt
C[C@H]1COc2cccc(N3CCSCC3)c2S(=O)(=O)N1C | nt | nt | nt | 4.0 | nt | nt | nt | nt
CCCC1CCC2(CC1)CCC2OC(=O)Nc1cccc(Cl)c1 (stereo unspecified) | nt | nt | nt | -22.0 | nt | nt | nt | nt
Cc1cc(SCC(=O)N/N=C/c2ccc(O)c(O)c2O)c(C)cc1Br | 62.4* | 13.1 | -6.0 | 50.4* | 2.0 | 57.2* | 74.9* | 67.4*
COC(=O)C[C@H]1CC[C@H]2[C@H](COc3ccc(NC(=O)c4cccs4)cc3C(=O)N2C)O1 | nt | nt | nt | 13.5 | nt | nt | nt | nt
O=C(Cc1cnn(-c2ccccc2)c1)c1ccc(O)c(O)c1O | 68.7* | 4.9 | 0.4 | 24.3 | 22.3 | 72.5* | 53.9* | 93.6*
Clc1ccc([C@H]2OC[C@@]3(CNCC4CC4)CS[C@H](c4ccc(Cl)cc4)N23)cc1 | nt | nt | nt | -4.5 | nt | nt | nt | nt
Cc1nc(N)sc1N=Nc1ccccc1C(F)(F)F | 40.0* | 11.9 | 3.4 | 9.1 | -1.9 | 41.8* | 30.2* | 30.4
Cc1cc(-c2nnc(SCC(=O)Nc3cccc4ccccc34)n2N)n[nH]1 | nt | nt | nt | -0.2 | nt | nt | nt | nt
